M1 ag parental: counter-screen for M1 agonists: effect in parental CHO-K1 cells; 360,000 tested, 0.48% active; Fluo-8 calcium fluorescence; scaled to maximal ATP response, vehicle zero; AID 602248; activation, % at 3 µM; in the data active means activation above about 15%;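 further: untransfected CHO-K1 host cells lacking M1 receptor as counterscreen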
M1 PAM parental: M1 PAM counterscreen hit in parental CHO-K1 cells. AID 602247. activation, % at 3 µM. ATP EC20, Fluo-8 calcium fluorescence; 0% at ATP EC20, 100% at ATP max. 360,000 tested, 0.02% active;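 active means activation above the run cutoff, the mean activation of all test compounds plus 3 SD, cut at about 40% in these data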;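 further: peak over basal fluorescence ratio in a 140 s read after ATP addition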
CHO parental Ca: counter-screen for OX1R antagonists: effect in parental CHO cells. inhibition, % at 5.6 µM. parental CHO-K1, ATP-induced calcium, Fluo-8 fluorescence. 330,000 tested, 0.63% active;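 active means inhibition above that plate's mean sample inhibition plus 3 SD, cut at about 26% in these data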;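 further: 0% = ATP-challenged DMSO wells and 100% = DMSO wells without ATP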
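Measured by: calcium-sensitive Fluo-8 fluorescence / Test system: CHO parental line / Controls: ATP-challenged DMSO wells low, unchallenged DMSO wells high / Measure: % inhibition / Compound: single nominal dose of 5.6 µM per compound / Replicates: single well per compound, no replicates / Reagent: ATP as calcium-mobilizing challenge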
CHO-K1 Ca antag: counter-screen for M1 antagonists: effect in parental CHO-K1 cells; ATP-induced calcium, Fluo-8 fluorescence; inhibition, % at 3 µM; 360,000 tested, 0.6% active;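 active means inhibition above a per-plate cutoff, the plate's mean sample inhibition plus 3 SD, cut at about 24% in these data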;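 further: 0% = DMSO plus EC80 ATP and 100% = DMSO alone without ATP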
OX1R antag-1: blocks the human orexin 1 receptor | O43613 | OX1R-expressing cells, FRET antagonist read-out | inhibition, % at 6.6 µM | 330,000 tested, 1.8% active | AID 485270; in the data active means inhibition mostly above about 38%, no sharp cut-off; inactive means mostly below about 40%;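 further: 0% = agonist challenge alone and 100% = reference antagonist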
Target sequence (O43613 whole entry, looked up): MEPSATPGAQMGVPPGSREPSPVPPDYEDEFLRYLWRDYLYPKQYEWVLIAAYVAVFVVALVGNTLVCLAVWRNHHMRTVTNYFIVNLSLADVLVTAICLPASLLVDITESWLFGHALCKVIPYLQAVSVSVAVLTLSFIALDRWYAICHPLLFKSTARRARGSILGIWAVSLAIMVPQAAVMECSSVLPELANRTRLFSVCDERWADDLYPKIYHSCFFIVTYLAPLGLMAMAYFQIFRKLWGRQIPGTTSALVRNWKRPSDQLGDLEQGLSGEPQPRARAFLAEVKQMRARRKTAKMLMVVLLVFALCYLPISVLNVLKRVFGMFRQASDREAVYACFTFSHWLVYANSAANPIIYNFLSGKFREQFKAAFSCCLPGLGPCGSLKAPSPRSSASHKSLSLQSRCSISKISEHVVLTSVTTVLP
OX1R antag-2: human HCRTR1 antagonism; O43613; CHO/OX1R cells, Fluo-8 calcium fluorescence, orexin A; inhibition, % at 5 µM; 330,000 tested, 0.43% active; AID 434989;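 active means inhibition above its plate's threshold, mean inhibition of all tested compounds on the plate plus 3 SD, cut at about 37% in these data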;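 further: 0% = orexin A challenge wells and 100% = SB-334867-A antagonist wells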
An asterisk follows results filed as active; · = no result shown. This is a sample that favours compounds with a hit; in the whole collection about 2.9% have one here.

SMILES | M1 ag parental | M1 PAM parental | CHO parental Ca | CHO-K1 Ca antag | OX1R antag-1 | OX1R antag-2
N#CC1CC(c2ccccc2)=NN1c1ccccc1[N+](=O)[O-] (stereo unspecified) | 0 | -13 | -10 | 24* | 24 | -17
CCCCNc1c(-c2ccc(SC(C)CC)c(OC)c2)nc2ccc(C)cn12 (stereo unspecified) | 2 | 0 | 44* | 9 | 68* | 42
CN(C)CCCNC(=O)C[C@H]1C[C@H](C(=O)N2CCCCC2)[C@@]2(CCc3ccccc3)c3[nH]c4ccc(Cl)cc4c3CCN2C1=O | 0 | -3 | -16 | 0 | 9 | -9
C[C@@H]1NC(=O)c2cc([N+](=O)[O-])cc(I)c2OCC[C@@H](C(=O)NC(CC(=O)O)C(N)=O)NC(=O)[C@H](CCC(=O)O)NC1=O (stereo partly specified) | · | · | -7 | · | 62* | -2
O=C(COc1ccc(S(=O)(=O)NC2CCCCC2)cc1Cl)NCc1cccnc1 | 0 | -9 | -20 | 28* | 8 | -28
O=C1NC(=Nc2ccc(O)cc2)S/C1=C/c1ccco1 | 0 | -10 | 3 | 15 | 33 | -15
O=C(COC(=O)/C=C/c1ccccc1[N+](=O)[O-])Nc1ccc(S(=O)(=O)N2CCOCC2)cc1 | 1 | 0 | -8 | -6 | 15 | -6
CC(C)(C)NC(=O)CC1C[C@H](C(=O)N2CCCCC2)[C@@]2(CCc3ccccc3)c3[nH]c4ccccc4c3CCN2C1=O (stereo partly specified) | 0 | -1 | -12 | 3 | 0 | -22
O=C(OCc1nc2ccccc2[n+]([O-])c1C(=O)c1ccccc1)c1ccco1 | 1 | -19 | -26 | 24* | 27 | -35
O=C(CN1C(=O)c2ccc([N+](=O)[O-])cc2C1=O)NC1CCS(=O)(=O)C1 (stereo unspecified) | 2 | 17 | 4 | -24 | 56* | -6
O=C(CSc1nnc(-c2cccnc2)n1-c1ccccc1)NCc1ccc2c(c1)OCO2 | 0 | -10 | -15 | 24* | 2 | -26
Cc1cc2cc(OCC(=O)O)ccc2n1C | 0 | 12 | -2 | -2 | 59* | -7
Cc1ccc(NC(=O)c2ccc(-n3cccn3)c([N+](=O)[O-])c2)cc1 | 5 | 15 | 4 | -3 | 17 | -15
N/C(=N\OC(=O)COc1ccc(Cl)cc1Cl)c1ccncc1 | 5 | 19 | · | -12 | · | ·
COc1cc(/C=C2\CCCc3c2nc2ccccc2c3C(=O)O)cc(OC)c1O | 0 | 12 | -5 | -10 | 10 | -13
CC[C@]12c3[nH]c4cc(-c5ccco5)ccc4c3CCN1C(=O)[C@@H](CC(=O)NCCC1=CCCCC1)C[C@@H]2C(=O)N1CCN(C(=O)c2ccco2)CC1 | 0 | 1 | -21 | 3 | 43* | 45
CCN1/C(=C/C=C/c2oc3ccc4ccccc4c3[n+]2CC)Oc2ccc3ccccc3c21 | · | · | 64* | · | 14 | 76*
O=[N+]([O-])c1ccc(Oc2ccc(S(=O)(=O)Nc3ccccc3)cc2)cc1 | 19* | -6 | 20 | 29* | 26 | 50*
O=C1CCCN1c1ccc([N+](=O)[O-])cc1 | 0 | -12 | · | 29* | · | ·
Cc1cccc(C(=O)NNC(=O)c2c(O)c3ccccc3n(C)c2=O)c1 | 5 | 1 | 40* | -5 | 21 | 13
COc1ccc(C(=O)NCC(C)(C)CNC(=O)c2ccc(OC)c(OC)c2)cc1OC | 1 | 16 | -21 | -14 | 16 | -27
COc1ccc(NC(=O)C2CCCCN2S(=O)(=O)c2ccc(F)cc2)c(OC)c1 (stereo unspecified) | 0 | -4 | -22 | 27* | 16 | -5
Cc1cc(C(=O)N/N=C\c2cc(C(C)(C)C)c(O)c(C(C)(C)C)c2)n[nH]1 | 0 | 5 | -8 | 0 | 11 | -19
O=C(OCC(=O)c1ccc(Cl)s1)c1cncc(Br)c1 | 0 | -11 | -17 | -1 | 8 | -12
O=C(CN1CCC(NC(=O)Nc2ccc(F)cc2)CC1)Nc1ccccc1[N+](=O)[O-] | 6 | -4 | -9 | -6 | 12 | -21
CN(C)CCN(Cc1ccco1)S(=O)(=O)c1ccc(-c2ccc(=O)[nH]n2)s1 | 0 | -12 | -6 | 5 | 31 | 2
Cc1ccc(OCC(=O)N(C)CC(=O)NCc2ccco2)c(Br)c1 | 0 | 6 | · | -13 | · | ·
Cc1ccc(S(=O)(=O)N2CCN(C)CC2)c2nsnc12 | 0 | -14 | 0 | -8 | 50* | 9
CCOc1cc(C(=O)NC2CCCCCCC2)cc(OCC)c1OCC | -1 | 11 | -13 | -16 | 6 | -38

Compound activity: PubChem, The Scripps Research Institute Molecular Screening Center
